Here are results for 28 molecules from PubChem BioAssay AID540281 (Sanford-Burnham Center for Chemical Genomics, 2011).

Screen size: about 2,500 compounds; about 1,500 (60%) were called active. So high a share suggests a set chosen from earlier hits. These entries were drawn from the full list. A number with no mark means an inactive call.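 How the source made its calls: active means inhibition of at least 30% at 20 µM; inactive means the rest.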 Non-standard residues stand in square brackets, D forms with d. Residues, ends and D or L forms follow the SMILES beside them. ξ: configuration not given here. ξM = CSCCC(N)C(=O)O

Chain of Carboxy-terminal domain RNA polymerase II polypeptide A small phosphatase 1 (Homo sapiens) (Q9GZU7 76-261 limits assumed): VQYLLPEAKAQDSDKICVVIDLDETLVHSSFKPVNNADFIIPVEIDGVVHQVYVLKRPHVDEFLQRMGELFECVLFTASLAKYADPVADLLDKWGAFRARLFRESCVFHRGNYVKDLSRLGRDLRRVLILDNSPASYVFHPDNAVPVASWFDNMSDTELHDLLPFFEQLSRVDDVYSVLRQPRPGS

The test has as its target Carboxy-terminal domain RNA polymerase II polypeptide A small phosphatase 1 (Homo sapiens) (UniProt Q9GZU7). Kind of test: SCP1 dephosphorylation blockade at one dose – biochemical, colorimetric, single concentration, confirmation (AID 540281).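 Further: plate controls were DMSO with enzyme for no effect and buffer wells lacking enzyme for full effect.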 Particulars: recombinant SCP-1 catalytic domain, phosphate release, malachite green absorbance; at 20 µM; stronger effect = higher value. The essentials:
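Test system: SCP-1 enzyme, residues 76-261; buffer or medium: Tris acetate pH 5.5 buffer with Mg2+ and detergent; also added: Phosphorylated 17-mer peptide as phosphatase substrate; compound dosing: single point at 20 µM, 1% DMSO; incubation: Enzyme–substrate reaction 45 min, room temperature; detection: colorimetric absorbance at 630 nm of released free orthophosphate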
Broadly, the inhibition is the relative decrease from the control value, in per cent. Regarding `N#Cc1c(-c2cccs2)nc(SCC(=O)c2ccc(Br)cc2)[nH]c1=O`, the inhibition is 78.5% (active).

As for `O=C(CN1CCN(S(=O)(=O)/C=C/c2ccccc2)CC1)NC(=O)NCc1ccco1`, the inhibition is 10.9%.

Take `Cc1ccc(C2(C)NC(=O)N(CC(=O)Nc3ccccc3C(=O)N3CCCCC3)C2=O)cc1` (stereo not drawn): the inhibition was -13.7%.

Turning to `ON=C1/C(=N\O)CC2(C/C1=N/O)OCCO2`, the inhibition was 36.9% (active).

In the case of `CCOC(=O)C1=C(C)c2ccccc2OC1(C)C(=O)OCC` (stereo not drawn), the inhibition is 39.1% (active).

As for `COc1ccc(S(=O)(=O)c2c[nH]c(=S)[nH]c2=O)cc1Cl`, the inhibition is 40.6% (active).

As to `O=C(c1cc2c(s1)CCC2)N1CCN(c2ccccc2)CC1`, the inhibition was 31.4% (active).

For the molecule `C=C1c2cccc(OC)c2O[C@H](C(=O)OCC)[C@@H]1CCCCCC`, the inhibition was 88% (active).

As to `CCc1ccc(NC(=O)CS(=O)CC(=O)NCCCc2ccccc2)cc1` (stereo not drawn), the inhibition was 93.8% (active).

For `O=c1c2cc(-c3ccccc3)sc2nc2n1N=C(c1cccs1)CS2`, the inhibition is 38.4% (active).

`O=C(COC(=O)c1ccc(F)cc1F)Nc1ncccn1`: the inhibition was 52.5% (active).

For the molecule `O=C(CCNC(=O)c1ccccc1)NN=Cc1ccc(Br)o1`, the inhibition was 45% (active).

Regarding `COc1cc(/C=C/C2=CC(C)(C)NC(=S)N2)cc(OC)c1OC`, the inhibition is -11.8%.

As to `COC(=O)c1ccccc1NC(=O)C1(S(=O)(=O)c2ccc(Cl)cc2)CC1`, the inhibition is -25%.

With `O=C(Nc1cc(S(=O)(=O)N2CCCCC2)ccc1Cl)C1COc2ccccc2O1` (stereo not drawn), the inhibition was 65.1% (active).

Regarding `O=C(N/N=C/c1ccco1)c1ccc(C(=O)N/N=C/c2ccco2)o1`, the inhibition is 56.8% (active).

On to `COC(=O)CNC(=O)C(CCSC)NC(C)=O` (stereo not drawn) (Ac-[ξM]-Gly-OMe), for which the inhibition is -12.9%.

Turning to `C=CC1C(OC2OC(CO)C(O)C(O)C2O)OC=C(C(=O)OC)C1CC1CC(=O)CC(CC(=O)CCc2ccc(O)cc2)O1` (stereo not drawn), the inhibition was -13.1%.

Turning to `Cc1ccc(S(=O)(=O)Nc2nc(C)cc(-n3nc(C)cc3C)n2)cc1`, the inhibition was -2.85%.

Take `COC(=O)C[n+]1cccc2ccccc21`: the inhibition is 21%.

Consider `Cc1c(CCC(=O)O)c(=O)oc2c(C)c(OCc3ccccc3Cl)ccc12`, for which the inhibition was 58.5% (active).

On to `COc1ccc(NC(=O)CN(C)C(=O)/C=C/c2cn(Cc3ccccc3)nc2-c2cccnc2)cc1`, for which the inhibition is 84.6% (active).

For `Cc1ccc(NC(=O)COc2ccc(/C=N\NC(=O)c3cccnc3)cc2)cc1C`, the inhibition was 81% (active).

As for `Cc1nnc(SCC(=O)Nc2ccc(S(=O)(=O)Nc3ccc(Cl)nn3)cc2)s1`, the inhibition was 58.2% (active).

Turning to `CNS(=O)(=O)c1cccc(C(=O)OCC(=O)N2c3ccccc3NC(=O)C2(C)C)c1`, the inhibition was 48.6% (active).

Consider `Cc1ccc(CN2CCN(c3ccccc3Cl)CC2)o1`, for which the inhibition is -20%.

For `COc1cc(SC)ccc1C(=O)NNC(=O)C1COc2ccccc2O1` (stereo not drawn), the inhibition was 5.11%.

Take `CCOc1ccccc1/C=c1\sc2nc(-c3ccco3)nn2c1=O`: the inhibition was 61% (active).
